Measurements published in ChEMBL document CHEMBL1811853, “Design and evaluation of 3-aminopyrazolopyridinone kinase inhibitors inspired by the natural product indirubin” (Bioorg Med Chem, 2011).
In brackets after ≈: the same amount, converted by molar mass.

How the values were obtained:
[1] = biological target: T1, MAP kinase-activated protein kinase 5 (Homo sapiens) (UniProt Q8IW41); assay: Inhibition of PRAK1 at 30 uM by microfluidic mobility shift assay
T1 sequence (whole entry): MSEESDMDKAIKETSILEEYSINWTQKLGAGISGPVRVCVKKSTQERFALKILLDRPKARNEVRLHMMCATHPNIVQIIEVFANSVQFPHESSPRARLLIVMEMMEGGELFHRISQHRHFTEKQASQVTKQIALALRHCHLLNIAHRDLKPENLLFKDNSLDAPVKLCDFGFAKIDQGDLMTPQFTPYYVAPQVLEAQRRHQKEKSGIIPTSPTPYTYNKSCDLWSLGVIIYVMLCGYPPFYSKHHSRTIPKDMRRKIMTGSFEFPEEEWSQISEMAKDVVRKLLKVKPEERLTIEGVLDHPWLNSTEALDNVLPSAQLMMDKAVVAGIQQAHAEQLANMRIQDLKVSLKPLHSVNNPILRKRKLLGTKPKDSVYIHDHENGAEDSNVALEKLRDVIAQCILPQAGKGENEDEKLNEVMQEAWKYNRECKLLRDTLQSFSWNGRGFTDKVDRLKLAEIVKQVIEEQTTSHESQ
Outline: (§1)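 Single-concentration screen, singlicate, 30 uM final (diluted from 1 mM DMSO solutions), fluorescently tagged peptide substrate appropriate to each kinase, ATP at apparent Km for each protein. Phosphorylated and unphosphorylated peptides separated electrophoretically; conversion is the phosphorylated peak area over the sum of both peaks. No-inhibitor and no-ATP controls; H89 reference on each plate.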

[2] = biological target: T2, Serine/threonine-protein kinase Chk1 (Homo sapiens) (UniProt O14757); assay: Inhibition of CHK1 at 30 uM by microfluidic mobility shift assay; outline: as §1
T2 sequence (whole entry): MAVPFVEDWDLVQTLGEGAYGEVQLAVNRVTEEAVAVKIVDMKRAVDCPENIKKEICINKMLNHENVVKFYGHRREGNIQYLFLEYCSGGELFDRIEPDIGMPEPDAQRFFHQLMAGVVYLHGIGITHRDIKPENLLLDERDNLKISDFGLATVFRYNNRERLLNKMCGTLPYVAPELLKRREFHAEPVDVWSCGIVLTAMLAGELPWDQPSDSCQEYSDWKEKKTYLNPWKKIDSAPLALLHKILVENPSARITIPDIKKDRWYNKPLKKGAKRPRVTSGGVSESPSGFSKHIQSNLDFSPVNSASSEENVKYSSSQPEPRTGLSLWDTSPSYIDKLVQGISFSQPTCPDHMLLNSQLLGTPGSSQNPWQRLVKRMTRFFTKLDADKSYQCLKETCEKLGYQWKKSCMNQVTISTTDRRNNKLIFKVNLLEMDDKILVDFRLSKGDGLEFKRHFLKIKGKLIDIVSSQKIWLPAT

[3] = biological target: Tyrosine-protein kinase Lyn (Homo sapiens, UniProt P07948); assay: Inhibition of LYN at 30 uM by microfluidic mobility shift assay; outline: as §1
Chain of Tyrosine-protein kinase Lyn (P07948 2-512 limits assumed): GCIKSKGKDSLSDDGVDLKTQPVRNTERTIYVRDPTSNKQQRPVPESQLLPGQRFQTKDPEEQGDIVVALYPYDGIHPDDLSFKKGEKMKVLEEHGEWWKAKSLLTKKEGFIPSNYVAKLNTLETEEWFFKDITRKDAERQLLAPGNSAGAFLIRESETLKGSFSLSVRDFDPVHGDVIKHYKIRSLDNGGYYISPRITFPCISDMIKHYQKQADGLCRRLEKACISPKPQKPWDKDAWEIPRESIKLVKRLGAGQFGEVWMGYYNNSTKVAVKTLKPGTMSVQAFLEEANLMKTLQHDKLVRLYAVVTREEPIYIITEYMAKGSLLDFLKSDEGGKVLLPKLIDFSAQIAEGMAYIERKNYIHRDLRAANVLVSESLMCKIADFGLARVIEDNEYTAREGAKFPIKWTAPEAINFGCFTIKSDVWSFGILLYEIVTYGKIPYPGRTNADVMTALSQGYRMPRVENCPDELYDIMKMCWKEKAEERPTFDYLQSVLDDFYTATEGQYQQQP

[4] = biological target: Serine/threonine-protein kinase Chk2 (Homo sapiens, UniProt O96017); assay: Inhibition of CHK2 at 30 uM by microfluidic mobility shift assay; outline: as §1
Chain of Serine/threonine-protein kinase Chk2 (O96017 whole entry): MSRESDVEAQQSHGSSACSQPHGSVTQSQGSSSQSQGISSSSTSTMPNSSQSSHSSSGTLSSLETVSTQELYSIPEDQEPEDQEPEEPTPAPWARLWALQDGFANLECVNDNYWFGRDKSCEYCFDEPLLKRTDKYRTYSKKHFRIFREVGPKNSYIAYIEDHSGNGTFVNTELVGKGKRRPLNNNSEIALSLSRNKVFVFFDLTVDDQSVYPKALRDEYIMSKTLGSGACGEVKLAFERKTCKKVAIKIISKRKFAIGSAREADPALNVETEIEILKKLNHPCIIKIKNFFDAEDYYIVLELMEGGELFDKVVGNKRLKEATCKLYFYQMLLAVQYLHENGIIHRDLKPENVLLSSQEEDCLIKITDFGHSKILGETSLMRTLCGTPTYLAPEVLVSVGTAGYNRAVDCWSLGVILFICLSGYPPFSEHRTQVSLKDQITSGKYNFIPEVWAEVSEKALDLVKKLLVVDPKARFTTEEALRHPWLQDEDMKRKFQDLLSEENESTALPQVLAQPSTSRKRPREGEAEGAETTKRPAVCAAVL

[5] = biological target: Proto-oncogene tyrosine-protein kinase Src (Homo sapiens, UniProt P12931); assay: Inhibition of SRC at 30 uM by microfluidic mobility shift assay; outline: as §1
Chain of Proto-oncogene tyrosine-protein kinase Src (P12931 2-536 limits assumed): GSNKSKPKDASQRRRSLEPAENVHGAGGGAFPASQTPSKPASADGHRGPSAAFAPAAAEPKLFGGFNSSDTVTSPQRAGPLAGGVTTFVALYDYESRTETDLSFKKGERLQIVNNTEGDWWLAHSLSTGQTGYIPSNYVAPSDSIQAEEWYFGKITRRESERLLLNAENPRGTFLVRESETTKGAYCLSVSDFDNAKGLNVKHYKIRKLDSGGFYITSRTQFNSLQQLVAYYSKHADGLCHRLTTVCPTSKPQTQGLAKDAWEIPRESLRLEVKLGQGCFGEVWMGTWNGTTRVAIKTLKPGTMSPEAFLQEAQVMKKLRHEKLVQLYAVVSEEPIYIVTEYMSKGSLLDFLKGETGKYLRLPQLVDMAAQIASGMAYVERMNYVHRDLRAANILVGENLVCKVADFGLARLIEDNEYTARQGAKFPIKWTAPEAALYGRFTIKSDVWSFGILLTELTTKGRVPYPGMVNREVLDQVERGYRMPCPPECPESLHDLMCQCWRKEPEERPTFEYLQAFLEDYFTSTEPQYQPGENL

[6] = Inhibition of PKA at 30 uM by microfluidic mobility shift assay; outline: as §1
[7] = biological target: Insulin receptor (Homo sapiens) (UniProt P06213); assay: Inhibition of INSR at 30 uM by microfluidic mobility shift assay; outline: as §1
Chain of Insulin receptor (Homo sapiens) (P06213 28-758 limits assumed): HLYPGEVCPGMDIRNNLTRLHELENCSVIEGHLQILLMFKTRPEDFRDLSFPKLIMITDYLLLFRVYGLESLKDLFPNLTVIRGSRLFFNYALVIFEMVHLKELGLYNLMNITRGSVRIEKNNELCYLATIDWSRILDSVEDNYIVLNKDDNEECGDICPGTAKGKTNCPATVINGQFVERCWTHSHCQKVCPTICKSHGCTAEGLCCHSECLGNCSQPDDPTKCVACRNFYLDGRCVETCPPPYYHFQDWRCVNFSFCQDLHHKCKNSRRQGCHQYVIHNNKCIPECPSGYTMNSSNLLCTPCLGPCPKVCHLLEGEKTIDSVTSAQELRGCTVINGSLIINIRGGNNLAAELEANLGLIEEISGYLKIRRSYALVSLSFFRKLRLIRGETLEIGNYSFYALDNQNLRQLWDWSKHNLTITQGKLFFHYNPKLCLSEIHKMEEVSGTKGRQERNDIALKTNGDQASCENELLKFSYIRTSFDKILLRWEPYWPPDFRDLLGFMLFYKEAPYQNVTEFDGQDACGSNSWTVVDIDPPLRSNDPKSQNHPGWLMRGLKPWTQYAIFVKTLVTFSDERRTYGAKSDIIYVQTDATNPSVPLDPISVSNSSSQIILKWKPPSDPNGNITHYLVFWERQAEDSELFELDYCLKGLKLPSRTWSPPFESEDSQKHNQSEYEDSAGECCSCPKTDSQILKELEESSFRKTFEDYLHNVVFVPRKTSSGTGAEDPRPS
Chain of Insulin receptor (Homo sapiens) (P06213 763-1382 limits assumed): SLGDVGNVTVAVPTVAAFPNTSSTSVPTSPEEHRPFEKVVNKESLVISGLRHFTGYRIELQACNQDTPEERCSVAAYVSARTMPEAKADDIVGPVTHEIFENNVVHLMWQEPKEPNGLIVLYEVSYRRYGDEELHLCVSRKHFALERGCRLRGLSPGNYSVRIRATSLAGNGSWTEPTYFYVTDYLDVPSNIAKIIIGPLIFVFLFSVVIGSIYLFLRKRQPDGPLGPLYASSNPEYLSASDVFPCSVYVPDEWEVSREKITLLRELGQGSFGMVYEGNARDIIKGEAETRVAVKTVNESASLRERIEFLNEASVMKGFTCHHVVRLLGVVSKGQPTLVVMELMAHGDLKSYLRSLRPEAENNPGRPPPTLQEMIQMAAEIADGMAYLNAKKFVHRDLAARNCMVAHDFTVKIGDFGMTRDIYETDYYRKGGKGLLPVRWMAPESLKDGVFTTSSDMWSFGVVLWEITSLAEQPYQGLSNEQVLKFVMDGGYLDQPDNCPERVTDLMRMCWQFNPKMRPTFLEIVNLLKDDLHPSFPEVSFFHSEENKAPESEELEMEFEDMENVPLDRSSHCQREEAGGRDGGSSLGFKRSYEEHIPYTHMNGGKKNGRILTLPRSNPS

[8] = Aqueous solubility of the compound by HPLC analysis; assay type: physicochemical; conditions: water
Outline: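 Solubility determined by HPLC measurement of the concentration in saturated aqueous solutions of the compounds.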

| inhibition [1] | inhibition [2] | inhibition [3] | inhibition [4] | inhibition [5] | inhibition [6] | inhibition [7] | solubility [8] | Structure (SMILES) |
| --- | --- | --- | --- | --- | --- | --- | --- | --- |
| 1% | 7% | 5% | -2% | 3% | 4% | -2% | – | Cc1cc2c(c(N)nn2C)c(N2CC[C@H](O)C2)n1 |
| 9% | 34% | 10% | 25% | 18% | 5% | 16% | – | Cn1nc(N)c2c(=O)[nH]c(-c3ccccn3)cc21 |
| 7% | 14% | 56% | 43% | 59% | 82% | 6% | – | COc1ccc(-c2cc3[nH]nc(N)c3c(=O)[nH]2)cc1 |
| 2% | 11% | 8% | 5% | 7% | 1% | 4% | – | CC(C)(C)c1cc2nn(-c3ccccc3)c(N)c2c(=O)[nH]1 |
| 11% | 54% | 76% | 68% | 85% | 98% | 17% | – | CN1CCN(c2ccc(-c3cc4[nH]nc(N)c4c(=O)[nH]3)cc2)CC1 |
| 10% | 11% | 45% | 33% | 33% | 86% | 9% | 794 µg/mL (≈ 3430 µM) | Cc1cc2[nH]nc(N)c2c(N2CCCCC2)n1 |
| 0% | 7% | 1% | -1% | -2% | -2% | -6% | – | Cc1cc2c(c(NS(C)(=O)=O)nn2C)c(=O)[nH]1 |
| 3% | 6% | 6% | 5% | 22% | 0% | 2% | – | Cn1nc2c3c(nc(-c4ccccc4)cc31)NCC(=O)N2 |
| 12% | 9% | 39% | 27% | 46% | 35% | 7% | – | Nc1n[nH]c2cc(-c3cccnc3)[nH]c(=O)c12 |
| 1% | 9% | 7% | 5% | 9% | 2% | 3% | – | Cc1nc(N)c2c(=O)[nH]c(C)cc2n1 |
| 5% | -8% | – | 3% | 9% | -3% | 3% | 1220 µg/mL (≈ 6830 µM) | Cc1cc2c(c(N)nn2C)c(=O)[nH]1 |
| 3% | 4% | 13% | 4% | 12% | -2% | 5% | 79 µg/mL (≈ 280 µM) | CC(=O)Nc1nn(C)c2cc(-c3ccccc3)[nH]c(=O)c12 |
| 4% | 5% | 16% | 2% | 17% | -6% | -5% | < 1 µg/mL | Cc1cc2c(c(NC(=O)Nc3ccccc3)nn2C)c(=O)[nH]1 |
| 1% | 0% | -1% | 6% | 2% | 3% | 2% | – | COc1ccc(S(=O)(=O)Nc2nn(C)c3cc(C)[nH]c(=O)c23)c(OC)c1 |
| 3% | 15% | 10% | 16% | 12% | -1% | 0% | – | Cc1cc2nc(N)nc(N)c2c(=O)[nH]1 |
| 11% | 25% | 22% | 16% | 32% | 7% | 2% | 76 µg/mL (≈ 316 µM) | Cn1nc(N)c2c(=O)[nH]c(-c3ccccc3)cc21 |

| inhibition [1] | inhibition [2] | inhibition [3] | inhibition [4] | inhibition [5] | inhibition [6] | inhibition [7] | solubility [8] | Structure (SMILES) |
| --- | --- | --- | --- | --- | --- | --- | --- | --- |
| 5% | 7% | 6% | -2% | 2% | 19% | 0% | – | COCCNc1nc(C)cc2c1c(N)nn2C |
| 6% | 27% | 26% | 31% | 30% | 7% | 6% | – | COc1cccc(-c2cc3c(c(N)nn3C)c(=O)[nH]2)c1 |
| 6% | 16% | 8% | 3% | 20% | 3% | 2% | – | CC(=O)Nc1nn(C)c2cc(-c3ccc(N4CCN(C)CC4)cc3)[nH]c(=O)c12 |
| 1% | 7% | 4% | 8% | 3% | -3% | 1% | – | COCCNc1nc(-c2ccccc2)cc2c1c(N)nn2C |
| 4% | 52% | 100% | 18% | 99% | 2% | 8% | – | CN1CCN(c2ccc(-c3cc4nn(-c5ccccc5)c(N)c4c(=O)[nH]3)cc2)CC1 |
| 18% | 29% | 49% | 47% | 63% | 42% | 34% | – | Nc1n[nH]c2cc(-c3ccccn3)[nH]c(=O)c12 |
| 16% | 36% | 49% | 16% | 62% | 8% | 5% | – | COc1ccc(-c2cc3c(c(N)nn3C)c(=O)[nH]2)cc1 |
| 0% | 17% | 12% | 7% | 6% | 2% | -3% | – | Nc1n[nH]c2c3c([nH]c(=O)c12)CCCC3 |
| 10% | 13% | 49% | 52% | 62% | 48% | 20% | – | COc1cccc(-c2cc3[nH]nc(N)c3c(=O)[nH]2)c1 |
| 13% | 21% | 39% | 34% | 46% | 55% | 9% | – | Nc1n[nH]c2cc(-c3ccncc3)[nH]c(=O)c12 |
| -1% | 2% | 40% | 18% | 37% | -3% | 5% | – | Nc1c2c(=O)[nH]c(-c3ccccc3)cc2nn1-c1ccccn1 |
| 6% | 3% | 86% | 16% | 87% | 6% | -2% | – | COc1ccccc1-c1cc2nn(-c3ccccc3)c(N)c2c(=O)[nH]1 |
| 12% | 5% | 90% | -3% | 89% | -6% | 0% | – | COc1ccc(-c2cc3nn(-c4ccccc4)c(N)c3c(=O)[nH]2)cc1 |
| 11% | 29% | 63% | 38% | 74% | 88% | 6% | – | Nc1n[nH]c2cc(-c3ccc(N4CCOCC4)cc3)[nH]c(=O)c12 |
| 13% | 11% | 19% | 18% | 15% | 10% | 2% | – | COc1ccc(-c2c(C)[nH]c(=O)c3c(N)nn(C)c23)cc1 |
